In ChEMBL document CHEMBL3351232, “Flemingins G-O, cytotoxic and antioxidant constituents of the leaves of Flemingia grahamiana” (J Nat Prod, 2014) one finds IC50, Ratio ED50 and EC50 data, which are given here for eleven compounds.

Broadly, the IC50 is the concentration that inhibits the measured activity by half.

Where only a bound is given, the exact number is not on record here.

One data set has as its system MCF7. In words: Cytotoxicity against human MCF7 cells after 48 hrs by PrestoBlue cell viability assay. The class given is functional, cell-based. To be noted: MCF7, 48 h. The method in brief: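 MCF-7 cells grown in DMEM with 10% FBS, 2 mM L-glutamine, penicillin and streptomycin, 37 °C, 5% CO2. Seeded for exponential growth, then after 24 h switched to medium containing compound or DMSO vehicle (0.1% or 1.0% v/v). Viability read by PrestoBlue fluorescence after 48 h, as % of vehicle control. Six replicates, at least three independent experiments, means ± SE.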

Data set [1] in a line: Activity index, ratio of compound ED50 to quercetin ED50 for antioxidant activity assessed as DPPH scavenging activity after 30 mins by spectrophotometry.
The nature of data set [2]: Antioxidant activity assessed as DPPH scavenging activity after 30 mins by spectrophotometry. The class given is physicochemical. To be noted: 0.5 h; read-out: ED50 (the source's name). The method in brief:
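Samples prepared in double-distilled methanol at 320, 160, 80, 40, 20, 10, 5 and 2.5 μg/mL. 1.0 mL added to 2.0 mL of 76 μM DPPH in methanol, held 30 min at room temperature, remaining DPPH read at 517 nm. Control was methanol plus DPPH; quercetin served as positive control. EC50 (50% absorbance decrease) obtained from a plot of % scavenged versus initial concentration.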
Background: The DPPH test is a chemical assay of radical scavenging.

As to `CC(C)(O)/C=C/CC1(C)C=Cc2c(O)c(C(=O)/C=C/c3ccccc3O)cc(O)c2O1` (stereo not given), in the data set with MCF7, the IC50 is > 236 µM.
In the case of `C=C(C)C(O)CCC1(C)C=Cc2c(O)c(C(=O)/C=C/c3cc(O)ccc3O)cc(O)c2O1` (stereo not given), in the data set with MCF7, 221 µM corresponded to half-maximal inhibition (IC50). Further, the Ratio ED50 in data set [1] is 3.3. Besides, the EC50 in data set [2] was 8.3 µM.
`CC(C)n1nc(C#Cc2ccncc2)c2c(N)ncnc21` came in with an IC50 in the data set with MCF7 of 5 µM.
Still for that read-out and setting: in the case of `Cc1cc(O)c2c(c1)C(=O)c1cc(O)cc(O)c1C2=O` [EMODIN] it was 317 µM.
On the same count and under the same terms, in the case of `CC(C)(O)/C=C/CC1(C)C=Cc2c(O)c(C(=O)/C=C/c3cc(O)ccc3O)cc(O)c2O1` (stereo not given) it was > 228 µM.
Consider `C=C(C)C(O)CCC1(C)C=Cc2c(O)c(C(=O)/C=C/c3c(O)cccc3O)cc(O)c2O1` (stereo not given), for which the Ratio ED50 in data set [1] worked out at 3.5. The EC50 in data set [2] worked out at 8.9 µM.
Take `CC(C)=CCCC1(C)C=Cc2c(O)c(C(=O)/C=C/c3c(O)cccc3O)cc(O)c2O1` (stereo not given): the IC50 in the data set with MCF7 is > 237 µM. Besides, the Ratio ED50 in data set [1] was 3.1. In addition, the EC50 in data set [2] came to 7.8 µM.
On the same counts, the results for `CC(C)=CCCC1(C)C=Cc2c(O)c(C(=O)/C=C/c3ccccc3O)cc(O)c2O1` (stereo not given) are 8.9 µM, 1.8 and 4.4 µM.
`CC(C)=CCCC1(C)C=Cc2c(O)c(C(=O)/C=C/c3cc(O)ccc3O)cc(O)c2O1` (stereo not given): half-maximal inhibition in the data set on MCF7 (IC50) required 7.6 µM. In data set [1], the Ratio ED50 stood at 2.4. For the same compound, the EC50 in data set [2] was found to be 5.9 µM.
Regarding `C=C(C)C(O)CCC1(C)C=Cc2c(O)c(C(=O)/C=C/c3ccccc3O)cc(O)c2O1` (mixture of isomers), the IC50 in the data set on MCF7 was > 236 µM.
Regarding `O=c1c(O)c(-c2ccc(O)c(O)c2)oc2cc(O)cc(O)c12` [QUERCETIN], the EC50 in data set [2] stood at 2.5 µM.
